Assay [1] deals with Mitogen-activated protein kinase kinase kinase 3 (Homo sapiens, UniProt Q99759). As to the kind of experiment: Binding affinity to MAP3K3 in SILAC-labeled human MDA-MB-231 cells lysate by mass spectrometry based kinAffinity assay. It counts as subcellular. An outline of the steps:
(§1)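 Chemical proteomics: MDA-MB-231 lysate bound to matrix of immobilized broad kinase inhibitors at several densities (BC50), then competed with increasing free compound (CC50); proteins quantified by mass spectrometry, Kd via Cheng-Prusoff. Two competition formats run in parallel to check equilibrium.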

The target of assay [2] is Delta(3,5)-Delta(2,4)-dienoyl-CoA isomerase, mitochondrial (Homo sapiens, UniProt Q13011). The assay can be described thus: Binding affinity to ECH1 in SILAC-labeled human MDA-MB-231 cells lysate by mass spectrometry based kinAffinity assay. It is filed as subcellular. Put shortly:
as §1

The test system of assay [3] is MDA-MB-231. The assay can be described thus: Antimetastatic activity against human MDA-MB-231 cells xenografted in mouse assessed as reduction in lung metastasis at 30 mg/kg, ip bid measured 3 times per week starting at day 12 by hematoxylin and eosin staining based assay relative to control. Also noted: scale not given: the % may be the effect or the level left. It counts as functional. Put shortly:
(§2)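 Female SCID/Beige mice inoculated with 2 x 10^6 MDA-MB-231 cells in HBSS:Matrigel (1:1) into third mammary fat pad under ketamine/xylazine. Test agent 30 mg/kg ip twice daily (12 h apart) in PEG400/H2O 70:30, or paclitaxel 10 mg/kg iv three times weekly; 10 mice/group. Tumors measured three times weekly from day 12; lungs and lymph nodes excised, formalin-fixed, nodes H&E-scored (mean ± SEM).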

The subject of assay [4] is MDA-MB-231. As to the kind of experiment: Antitumor activity against human MDA-MB-231 cells xenografted in mouse assessed as tumor growth inhibition at 30 mg/kg, ip bid measured 3 times per week starting at day 12. It counts as functional, organism-based. Put shortly: as §2
In general terms: In xenograft studies the graft and the host belong to different species.

In assay [5] the target is Cyclin-dependent kinase 17 (Homo sapiens, UniProt Q00537). As to the kind of experiment: Binding affinity to PCTK2 in SILAC-labeled human MDA-MB-231 cells lysate by mass spectrometry based kinAffinity assay. It is filed as subcellular. An outline of the steps:
(§3)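 MDA-MB-231 lysate applied to KinAffinity matrix of immobilized broadband kinase inhibitors at graded densities to obtain BC50 per target. Competition then run with increasing free compound to give CC50; Kd derived by Cheng-Prusoff. Two competition experiments in parallel to check equilibrium, one with lysate pre-incubated with compound before adding matrix. Quantitation by mass spectrometry.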

In assay [6] the target is MAP/microtubule affinity-regulating kinase 4 (Homo sapiens, UniProt Q96L34). The assay can be described thus: Binding affinity to MARK4 in SILAC-labeled human MDA-MB-231 cells lysate by mass spectrometry based kinAffinity assay. It is filed as subcellular. An outline of the steps: as §1
The target of assay [7] is Tyrosine-protein kinase JAK3 (Homo sapiens) (UniProt P52333). The assay can be described thus: Inhibition of JAK3 (unknown origin) using fluorescence labeled peptide as substrate at 10 uM by IMAP assay. Put shortly: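 Kinase selectivity profiling, run by a contract lab, with the test compound at 10 µmol/L in triplicate. In the IMAP format, the kinase phosphorylates a fluorescently labelled substrate peptide in solution. A binding solution of trivalent metal-based nanoparticles is then added to capture the phosphopeptide, and the drop in rotational speed is read as fluorescence polarization. Results are given as percent inhibition of each kinase.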

For assay [8], the target named is Receptor tyrosine-protein kinase erbB-2 (Homo sapiens) (UniProt P04626). As to the kind of experiment: Inhibition of ERBB2 (unknown origin) using biotinylated peptide as substrate at 10 uM by TR-FRET assay. For orientation: In TR-FRET formats the signal depends on donor and acceptor labels being close together.
Chain of Receptor tyrosine-protein kinase erbB-2 (Homo sapiens) (P04626 whole entry, the tested form may be a part): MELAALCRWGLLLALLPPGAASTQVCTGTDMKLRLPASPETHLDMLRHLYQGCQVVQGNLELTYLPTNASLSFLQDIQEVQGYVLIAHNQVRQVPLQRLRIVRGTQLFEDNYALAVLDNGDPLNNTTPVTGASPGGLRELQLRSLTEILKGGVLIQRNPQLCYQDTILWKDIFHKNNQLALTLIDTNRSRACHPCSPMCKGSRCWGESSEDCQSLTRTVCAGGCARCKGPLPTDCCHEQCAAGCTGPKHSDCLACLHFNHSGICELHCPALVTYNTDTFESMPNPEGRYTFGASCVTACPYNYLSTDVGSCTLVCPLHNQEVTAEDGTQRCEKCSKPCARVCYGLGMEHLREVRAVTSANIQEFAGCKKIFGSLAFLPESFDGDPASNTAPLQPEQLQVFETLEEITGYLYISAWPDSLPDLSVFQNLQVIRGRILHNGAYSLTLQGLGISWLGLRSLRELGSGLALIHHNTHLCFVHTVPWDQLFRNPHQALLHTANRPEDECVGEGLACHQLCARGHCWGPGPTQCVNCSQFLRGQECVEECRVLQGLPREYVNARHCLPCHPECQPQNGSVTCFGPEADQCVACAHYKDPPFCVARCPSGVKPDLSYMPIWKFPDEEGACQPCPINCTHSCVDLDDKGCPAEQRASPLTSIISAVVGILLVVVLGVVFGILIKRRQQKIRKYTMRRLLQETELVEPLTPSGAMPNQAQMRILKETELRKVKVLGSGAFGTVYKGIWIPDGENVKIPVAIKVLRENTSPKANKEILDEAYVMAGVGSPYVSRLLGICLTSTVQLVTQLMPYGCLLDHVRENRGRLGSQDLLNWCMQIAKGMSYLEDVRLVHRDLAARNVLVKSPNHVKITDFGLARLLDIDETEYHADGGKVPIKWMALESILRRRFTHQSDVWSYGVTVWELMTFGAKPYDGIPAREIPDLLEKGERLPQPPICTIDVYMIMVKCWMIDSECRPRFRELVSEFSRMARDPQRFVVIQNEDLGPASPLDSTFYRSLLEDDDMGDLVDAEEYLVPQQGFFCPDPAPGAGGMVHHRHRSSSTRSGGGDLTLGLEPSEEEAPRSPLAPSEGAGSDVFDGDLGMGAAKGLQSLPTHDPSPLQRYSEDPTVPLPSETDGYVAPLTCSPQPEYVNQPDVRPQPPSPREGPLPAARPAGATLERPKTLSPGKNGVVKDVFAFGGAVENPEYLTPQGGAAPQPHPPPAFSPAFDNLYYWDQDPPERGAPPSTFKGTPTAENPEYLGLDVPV
Assay [9] deals with Epithelial discoidin domain-containing receptor 1 (Homo sapiens) (UniProt Q08345). The assay can be described thus: Binding affinity to DDR1 (unknown origin) at 10 uM.
Chain of Epithelial discoidin domain-containing receptor 1 (Homo sapiens) (Q08345 whole entry, the tested form may be a part): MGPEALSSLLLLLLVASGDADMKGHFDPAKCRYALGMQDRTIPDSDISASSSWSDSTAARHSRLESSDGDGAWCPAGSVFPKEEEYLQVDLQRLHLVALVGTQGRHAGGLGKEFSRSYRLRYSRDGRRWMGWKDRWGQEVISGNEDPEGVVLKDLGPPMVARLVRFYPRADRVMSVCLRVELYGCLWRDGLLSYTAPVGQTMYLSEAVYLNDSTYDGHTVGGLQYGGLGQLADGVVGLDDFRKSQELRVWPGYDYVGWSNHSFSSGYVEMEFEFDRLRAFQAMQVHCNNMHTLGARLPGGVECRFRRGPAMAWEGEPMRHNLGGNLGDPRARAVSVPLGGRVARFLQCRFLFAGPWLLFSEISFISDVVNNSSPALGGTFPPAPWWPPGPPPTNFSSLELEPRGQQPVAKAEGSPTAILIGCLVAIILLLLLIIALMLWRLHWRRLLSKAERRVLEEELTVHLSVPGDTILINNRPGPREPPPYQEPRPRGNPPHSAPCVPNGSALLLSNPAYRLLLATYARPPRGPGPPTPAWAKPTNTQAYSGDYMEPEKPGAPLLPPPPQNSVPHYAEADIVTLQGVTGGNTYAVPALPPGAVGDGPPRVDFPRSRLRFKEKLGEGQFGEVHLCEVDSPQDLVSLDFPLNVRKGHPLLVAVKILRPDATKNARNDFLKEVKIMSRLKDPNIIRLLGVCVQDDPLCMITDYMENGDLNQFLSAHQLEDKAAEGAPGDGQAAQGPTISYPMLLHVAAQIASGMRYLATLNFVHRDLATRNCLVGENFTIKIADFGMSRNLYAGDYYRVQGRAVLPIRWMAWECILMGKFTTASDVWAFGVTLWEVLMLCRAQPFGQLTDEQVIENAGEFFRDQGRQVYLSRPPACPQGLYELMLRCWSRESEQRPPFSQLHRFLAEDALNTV
The target is the same in assay [10]. As to the kind of experiment: Inhibition of DDR1 (unknown origin) using biotinylated peptide as substrate at 10 uM by TR-FRET assay.
Assay [11] deals with Receptor tyrosine-protein kinase erbB-2 (Homo sapiens) (UniProt P04626). The assay can be described thus: Binding affinity to ERBB2 (unknown origin) at 10 uM. Put shortly:
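HTRF kinase assay for HER2 at 10 µM compound, triplicate: biotinylated peptide phosphorylated, detected by europium cryptate anti-phospho antibody and streptavidin-XL665 TR-FRET; percent inhibition.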

Assay [12] addresses Tyrosine-protein kinase SYK (Homo sapiens) (UniProt P43405). As to the kind of experiment: Binding affinity to SYK (unknown origin) at 10 uM.
Assay [13] concerns the target Insulin receptor (Homo sapiens) (UniProt P06213). The assay can be described thus: Inhibition of INSR (unknown origin) using fluorescence labeled peptide as substrate at 10 uM by IMAP assay. An outline of the steps:
(§4)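 IMAP fluorescence-polarization kinase assay at 10 µmol/L compound, run in triplicate by a contract lab. A fluorescently labeled substrate peptide is phosphorylated, then nanoparticles carrying trivalent metal bind the phosphopeptide and slow its rotation. Read-out is fluorescence polarization, expressed as percent inhibition.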

Assay [14] addresses Fibroblast growth factor receptor 3 (Homo sapiens) (UniProt P22607). The assay can be described thus: Inhibition of FGFR3 (unknown origin) using fluorescence labeled peptide as substrate at 10 uM by IMAP assay. An outline of the steps:
as §4

Assay [15] has the same target. The assay can be described thus: Inhibition of FGFR3 (unknown origin) using fluorescently-labeled peptide as substrate at 10 uM by IMAP fluorescence polarization assay. On the technique in general: Polarisation of emitted light reports the rotation of a fluorescent probe.
Assay [16] is described as follows: Antitumor activity against AXL expressing mouse MXT cells allografted in mouse assessed as reduction in tumor size at 15 mg/kg, ip qd administered 21 consecutive days relative to control. It is filed as functional. Also noted: scale not given: the % may be the effect or the level left. An outline of the steps:
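MXT mammary tumor cells implanted subcutaneously, grown to about 125 mm3, then dosed ip once daily for 21 consecutive days at 5 or 15 mg/kg vs vehicle, 7 animals/group; tumor size compared with vehicle after 3 weeks, survival also recorded.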

The target of assay [17] is TANK-binding kinase 1-binding protein 1 (Homo sapiens, UniProt A7MCY6). The assay can be described thus: Binding affinity to TBKBP1 in SILAC-labeled human MDA-MB-231 cells lysate by mass spectrometry based kinAffinity assay. It is filed as subcellular. An outline of the steps: as §3
In assay [18] the target is Tyrosine-protein kinase Tec (Homo sapiens, UniProt P42680). The assay can be described thus: Binding affinity to TEC in SILAC-labeled human MDA-MB-231 cells lysate by mass spectrometry based kinAffinity assay. It counts as subcellular. An outline of the steps:
as §3

For assay [19], the target named is Protein-tyrosine kinase 2-beta (Homo sapiens, UniProt Q14289). As to the kind of experiment: Binding affinity to PYK2 in SILAC-labeled human MDA-MB-231 cells lysate by mass spectrometry based kinAffinity assay. It counts as subcellular. Put shortly: as §3
Chain of Protein-tyrosine kinase 2-beta (Q14289 whole entry): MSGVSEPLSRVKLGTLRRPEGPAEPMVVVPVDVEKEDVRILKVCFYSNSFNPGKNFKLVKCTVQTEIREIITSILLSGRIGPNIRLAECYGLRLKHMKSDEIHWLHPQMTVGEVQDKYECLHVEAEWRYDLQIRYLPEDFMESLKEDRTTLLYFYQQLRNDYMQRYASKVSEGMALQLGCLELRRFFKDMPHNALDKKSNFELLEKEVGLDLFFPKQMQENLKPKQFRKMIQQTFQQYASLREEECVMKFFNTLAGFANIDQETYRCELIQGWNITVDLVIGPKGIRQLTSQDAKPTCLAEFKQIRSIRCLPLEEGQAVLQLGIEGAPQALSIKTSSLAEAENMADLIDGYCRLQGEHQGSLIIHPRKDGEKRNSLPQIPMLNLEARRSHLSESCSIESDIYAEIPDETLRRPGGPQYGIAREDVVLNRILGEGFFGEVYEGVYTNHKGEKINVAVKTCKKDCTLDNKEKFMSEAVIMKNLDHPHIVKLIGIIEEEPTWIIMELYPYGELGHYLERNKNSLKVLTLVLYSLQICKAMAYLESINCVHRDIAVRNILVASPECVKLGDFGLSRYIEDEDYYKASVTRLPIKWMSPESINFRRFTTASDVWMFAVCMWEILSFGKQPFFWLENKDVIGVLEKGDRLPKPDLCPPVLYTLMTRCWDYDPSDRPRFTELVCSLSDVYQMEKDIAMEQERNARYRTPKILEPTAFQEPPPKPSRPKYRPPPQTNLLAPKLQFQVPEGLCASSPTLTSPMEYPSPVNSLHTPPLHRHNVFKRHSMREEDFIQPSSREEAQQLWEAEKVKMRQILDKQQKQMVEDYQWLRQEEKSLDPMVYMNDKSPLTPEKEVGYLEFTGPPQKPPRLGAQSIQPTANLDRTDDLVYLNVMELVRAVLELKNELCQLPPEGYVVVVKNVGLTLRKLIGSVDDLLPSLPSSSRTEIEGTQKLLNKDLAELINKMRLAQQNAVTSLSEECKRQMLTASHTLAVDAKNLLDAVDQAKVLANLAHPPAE

The source made the active and inactive calls. The calls are words filed in the database; no cut-off is given here.

Chain of Fibroblast growth factor receptor 3 (Homo sapiens) (P22607 23-806 limits assumed): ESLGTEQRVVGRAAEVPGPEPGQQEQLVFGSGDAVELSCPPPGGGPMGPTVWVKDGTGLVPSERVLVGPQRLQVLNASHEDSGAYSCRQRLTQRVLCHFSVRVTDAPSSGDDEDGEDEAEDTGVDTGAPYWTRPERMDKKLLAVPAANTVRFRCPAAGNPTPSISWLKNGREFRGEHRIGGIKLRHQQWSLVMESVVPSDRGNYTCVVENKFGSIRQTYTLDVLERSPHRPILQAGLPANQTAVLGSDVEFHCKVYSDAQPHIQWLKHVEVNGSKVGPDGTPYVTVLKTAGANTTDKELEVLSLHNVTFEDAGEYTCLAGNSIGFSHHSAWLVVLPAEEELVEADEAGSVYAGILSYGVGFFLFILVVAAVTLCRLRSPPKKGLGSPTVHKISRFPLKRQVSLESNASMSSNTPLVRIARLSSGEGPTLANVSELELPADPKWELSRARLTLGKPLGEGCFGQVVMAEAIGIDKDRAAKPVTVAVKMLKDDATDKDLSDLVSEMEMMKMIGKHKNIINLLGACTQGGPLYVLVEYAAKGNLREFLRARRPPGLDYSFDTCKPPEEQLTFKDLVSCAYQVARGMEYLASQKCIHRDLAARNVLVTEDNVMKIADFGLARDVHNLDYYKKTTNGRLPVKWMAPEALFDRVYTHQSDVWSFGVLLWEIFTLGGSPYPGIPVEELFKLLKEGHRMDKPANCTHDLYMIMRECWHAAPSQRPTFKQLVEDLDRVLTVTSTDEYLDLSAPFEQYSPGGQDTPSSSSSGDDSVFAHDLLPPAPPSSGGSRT
Chain of Cyclin-dependent kinase 17 (Q00537 whole entry): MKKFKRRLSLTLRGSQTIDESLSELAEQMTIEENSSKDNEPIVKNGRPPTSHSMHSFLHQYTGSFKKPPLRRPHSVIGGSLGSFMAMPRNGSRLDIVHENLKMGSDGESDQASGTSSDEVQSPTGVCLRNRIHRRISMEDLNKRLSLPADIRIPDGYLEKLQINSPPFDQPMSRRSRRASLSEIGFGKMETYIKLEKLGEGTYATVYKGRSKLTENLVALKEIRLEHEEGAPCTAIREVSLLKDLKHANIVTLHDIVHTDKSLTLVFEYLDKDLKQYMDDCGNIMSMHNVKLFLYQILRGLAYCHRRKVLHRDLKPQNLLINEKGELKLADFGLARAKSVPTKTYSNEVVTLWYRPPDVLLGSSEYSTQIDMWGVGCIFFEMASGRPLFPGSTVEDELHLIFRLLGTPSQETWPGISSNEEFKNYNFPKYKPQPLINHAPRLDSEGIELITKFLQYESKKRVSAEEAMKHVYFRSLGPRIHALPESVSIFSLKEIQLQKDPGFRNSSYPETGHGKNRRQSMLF
Chain of Delta(3,5)-Delta(2,4)-dienoyl-CoA isomerase, mitochondrial (Q13011 whole entry): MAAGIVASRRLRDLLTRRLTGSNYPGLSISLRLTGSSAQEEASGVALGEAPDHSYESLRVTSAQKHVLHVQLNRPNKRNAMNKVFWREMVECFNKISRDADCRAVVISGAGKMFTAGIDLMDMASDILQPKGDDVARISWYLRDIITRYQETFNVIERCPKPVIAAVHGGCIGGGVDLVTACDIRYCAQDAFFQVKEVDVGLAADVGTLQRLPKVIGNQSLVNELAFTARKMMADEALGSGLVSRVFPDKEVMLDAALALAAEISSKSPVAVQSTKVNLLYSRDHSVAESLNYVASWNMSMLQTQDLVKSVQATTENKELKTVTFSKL

As to `COc1cc2c(Oc3ccc(NS(=O)(=O)c4cc(F)ccc4F)cc3F)ccnc2cc1OCCCN1CCN(C)CC1`, the “Kd(free)” value is 3.133 µM in assay [1], 2.857 µM in assay [2], above 7.651 µM in assay [5] and 5.975 µM in assay [6]. Also, the Activity with MDA-MB-231 [3] is recorded as 65.7%. Also, the TGI result with MDA-MB-231 [4] was “Active”.
As for `COc1cc2c(Oc3ccc(NS(=O)(=O)c4ccccc4C(F)(F)F)cc3F)ccnc2cc1OCCCN1CCN(C)CC1`, the inhibition entry in [7], in [8], in [9], in assay [10], in [11] and in assay [12] was “Active” throughout. The inhibition result in assay [13], in [14] and in assay [15] was “Active” in each case.
For the compound `COc1cc2c(Oc3ccc(NS(=O)(=O)c4cc(F)ccc4F)cc3F)ccnc2cc1OCCCN1CCCC(C)C1` (centres undefined), in assay [16], the Activity is recorded as 40%.
Turning to `COc1cc2c(Oc3ccc(NS(=O)(=O)c4c(F)cccc4F)cc3F)ccnc2cc1OCCCN1CCN(C)CC1`, the “Kd(free)” value was 2.09 µM in [17], above 3.674 µM in [18] and 6.928 µM in [19].

The values above are taken from ChEMBL document CHEMBL4371006, “Discovery of N-[4-(Quinolin-4-yloxy)phenyl]benzenesulfonamides as Novel AXL Kinase Inhibitors” (J Med Chem, 2018).
